Assays:
[1] = tested on: Trypanosoma brucei brucei; assay: Trypanocidal activity against Trypanosoma brucei brucei assessed as reduction in intracellular ATP production incubated for 72 hrs by CellTiter-Glo luminescent cell viability assay; assay type: functional, organism-based
How it was run: (§1)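 Bloodstream trypanosomes in 96-well culture were exposed to compound in 5-fold serial dilutions from 25 µg/mL to 1.6 ng/mL for 72 h. Seeding and temperature: T. b. brucei, T. b. gambiense and T. b. rhodesiense at 5×10^3 cells/mL and 37 °C; T. evansi at 1×10^4 cells/mL and 37 °C; T. congolense at 2×10^5 cells/mL and 33 °C. Viability was read as intracellular ATP by CellTiter-Glo luminescence. Three replicates; IC50 calculated.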

[2] = tested on: Trypanosoma brucei gambiense; assay: Trypanocidal activity against Trypanosoma brucei gambiense assessed as reduction in intracellular ATP production incubated for 72 hrs by CellTiter-Glo luminescent cell viability assay; assay type: functional, organism-based; how it was run: as §1
[3] = tested on: Trypanosoma brucei rhodesiense; assay: Trypanocidal activity against Trypanosoma brucei rhodesiense assessed as reduction in intracellular ATP production incubated for 72 hrs by CellTiter-Glo luminescent cell viability assay; assay type: functional, organism-based; how it was run: as §1
Trypanosoma congolense = assay: Trypanocidal activity against Trypanosoma congolense assessed as reduction in intracellular ATP production incubated for 72 hrs by CellTiter-Glo luminescent cell viability assay; assay type: functional, organism-based; how it was run: as §1
Trypanosoma evansi = assay: Trypanocidal activity against Trypanosoma evansi assessed as reduction in intracellular ATP production incubated for 72 hrs by CellTiter-Glo luminescent cell viability assay; assay type: functional, organism-based; how it was run: as §1
MDBK cells (Bos taurus) = assay: Cytotoxicity against bovine MDBK cells assessed as reduction in cell viability incubated for 72 hrs by CCK8 assay
[4] = Selectivity index, ratio of IC50 for cytotoxicity against bovine MDBK cells to IC50 for Trypanocidal activity against Trypanosoma evansi
[5] = Selectivity index, ratio of IC50 for cytotoxicity against bovine MDBK cells to IC50 for Trypanocidal activity against Trypanosoma congolense
[6] = Selectivity index, ratio of IC50 for cytotoxicity against bovine MDBK cells to IC50 for Trypanocidal activity against Trypanosoma brucei brucei; settings: cattle
[7] = Selectivity index, ratio of IC50 for cytotoxicity against bovine MDBK cells to IC50 for Trypanocidal activity against Trypanosoma brucei gambiense; settings: cattle
[8] = Selectivity index, ratio of IC50 for cytotoxicity against bovine MDBK cells to IC50 for Trypanocidal activity against Trypanosoma brucei rhodesiense
[9] = Selectivity ratio of IC50 for trypanocidal activity against Trypanosoma congolense to trypanocidal activity against Trypanosoma evansi; assay type: functional

| Structure (SMILES) | IC50 [1] [µM] | IC50 [2] [µM] | IC50 [3] [µM] | IC50 (Trypanosoma congolense) [µM] | IC50 (Trypanosoma evansi) [µM] | IC50 (MDBK cells (Bos taurus)) [µM] | selectivity ratio [4] | selectivity ratio [5] | selectivity ratio [6] | selectivity ratio [7] | selectivity ratio [8] | Ratio IC50 [9] |
| --- | --- | --- | --- | --- | --- | --- | --- | --- | --- | --- | --- | --- |
| COc1cccc(-c2ncc(-c3ccccc3[N+](=O)[O-])o2)c1OC | 49.6 | 63.4 | 56.4 | 8.4 | 49 | > 306 | > 6.3 | > 36 | > 6.2 | > 4.8 | > 5.4 | – |
| Oc1ccccc1-c1coc(-c2cccc(O)c2O)n1 | 1.3 | 1.6 | 1.5 | 0.85 | 0.42 | 9.7 | 23 | 11 | 7.5 | 6.1 | 6.4 | 2 |
| CC(=O)Oc1ccc(OC(C)=O)c(-c2cnc(-c3ccccc3)o2)c1 | 16.6 | 41.9 | 64.4 | 3.9 | 18.9 | 9.6 | 0.51 | 2.4 | 0.58 | 0.23 | 0.15 | – |
| COc1cccc(-c2ncc(-c3ccccc3N)o2)c1OC | 59.8 | 46.2 | 62.1 | 9.1 | 105 | 47.6 | 0.45 | 5.2 | 0.8 | 1 | 0.77 | – |
| COc1cccc(-c2cnc(-c3cccc(OC)c3OC)o2)c1OC | 70 | 69.2 | 70.2 | 26.4 | 65.5 | 90.8 | 1.4 | 3.4 | 1.3 | 1.3 | 1.3 | – |
| Oc1ccc(O)c(-c2ncc(-c3ccccc3O)o2)c1 | 25.9 | 80.9 | 84.2 | 9.5 | 22.2 | 77.4 | 3.5 | 8.2 | 3 | 0.96 | 0.92 | – |
| Oc1ccc(O)c(-c2cnc(-c3cc(O)ccc3O)o2)c1 | 54.7 | 78.3 | 72.1 | 8.6 | 44.4 | 22.7 | 0.51 | 2.6 | 0.41 | 0.29 | 0.31 | – |
| Oc1ccccc1-c1nnc(-c2cccc(O)c2O)o1 | 1.9 | 1.9 | 1.9 | 0.67 | 0.81 | 5.9 | 7.2 | 8.8 | 3.1 | 3.1 | 3.1 | – |
| COCOc1ccccc1-c1cnc(-c2cccc(OC)c2OC)o1 | 21.5 | 19.6 | 26.2 | 3.9 | 25.8 | 82.2 | 3.2 | 21 | 3.8 | 4.2 | 3.1 | – |
| COc1ccc(-c2cnc(-c3ccc(OC)c(OC)c3OC)o2)c(OC)c1OC | 37.6 | 40.5 | 31.4 | 16.4 | 60.4 | 39.7 | 0.66 | 2.4 | 1.1 | 0.98 | 1.3 | – |

Reference: ChEMBL document CHEMBL4811303, “Synthesis and evaluation of trypanocidal activity of derivatives of naturally occurring 2,5-diphenyloxazoles” (Bioorg Med Chem, 2021)
